Measurements from PMC9072715 (RSC Advances, 2019).

What was measured:
MCF-7 cells = assay: CCK-8 anti-proliferative assay, MCF-7; type: cell-based, human; conditions: read-out: IC50 MCF-7; MCF-7, CCK-8, 48 h
How it was run: (§1)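 Log-phase cells in DMEM were plated at 1 × 10^4 per well and allowed 12 h at 37 °C and 5% CO2. Test compounds (0–80 μM) were added for 48 h. Medium was replaced with medium containing 10% CCK-8 for 4 h, and A450 was read. Percent inhibition was calculated against the untreated control and doxorubicin (positive control), and IC50 was obtained by curve fitting.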

HeLa cells = assay: CCK-8 anti-proliferative assay, HeLa; type: cell-based; conditions: Homo sapiens, 48 h, read-out: IC50 HeLa, HeLa, CCK-8, 48 h
How it was run: as §1

rabbit erythrocytes = assay: Hemolysis of red blood cells assay; type: cell-based, NewZealand rabbit; conditions: 10% rabbit erythrocyte suspension, 3 to 48 μM, 4 hours, room temperature
How it was run: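 Heparinized blood came from a healthy New Zealand rabbit. Erythrocytes were washed three times in saline and diluted to a 10% suspension. The suspension was mixed 1:1 by volume with sample solution (0–48 μM test compound) and left 4 h at room temperature. Hemolysis was then assessed by observation.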

Row | IC50 (MCF-7 cells) | IC50 (HeLa cells) | SMILES | Hemolytic effect (rabbit erythrocytes)
1 | > 80 µM | 55 µM | C/C=C(/C)C(=O)O[C@H]1[C@H](OC(C)=O)[C@]2(CO)[C@H](O)C[C@]3(C)C(=CC[C@@H]4[C@@]5(C)CC[C@H](O[C@@H]6O[C@H](C(=O)O)[C@@H](O[C@@H]7O[C@H](CO)[C@@H](O)[C@H](O)[C@H]7O)[C@H](O)[C@H]6O[C@@H]6O[C@H](CO)[C@@H](O)[C@H](O)[C@H]6O)[C@](C)(CO)[C@@H]5CC[C@]43C)[C@@H]2CC1(C)C [Compound 7, Escin Ib] | 
2 |  |  | C/C=C(\C)C(=O)O[C@H]1[C@H](OC(C)=O)[C@]2(CO)[C@H](O)C[C@]3(C)C(=CC[C@@H]4[C@@]5(C)CC[C@H](O[C@@H]6O[C@H](C(=O)O)[C@@H](O[C@@H]7O[C@H](CO)[C@@H](O)[C@H](O)[C@H]7O)[C@H](O)[C@H]6O[C@@H]6O[C@H](CO)[C@@H](O)[C@H](O)[C@H]6O)[C@](C)(CO)[C@@H]5CC[C@]43C)[C@@H]2CC1(C)C [Compound 6, Escin Ia] | showed hemolytic effect at 24 and 48 μM
